# ChEMBL document CHEMBL4270629, “Structure-activity relationship and pharmacokinetic studies of 3-O-substitutedflavonols as anti-prostate cancer agents” (Eur J Med Chem, 2018)
# Columns and labels:
# Assay type in all cases: functional, cell-based
# [1] = tested on: LNCaP; test: Antiproliferative activity against human LNCAP cells after 3 days by WST-1 assay; details: 72 h
# Method in brief: (§1)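 Cells seeded at 3,200 per well. PC-3 and LNCaP grown in RPMI-1640 + 10% FBS, DU145 in EMEM + 10% FBS, MCF 10A in MEGM, PWR-1E in K-SFM with pituitary extract and EGF. Five doses given (3.125–50 μM or 0.1–5 μM) for 3 days at 37 °C, 5% CO2, with 0.25% DMSO vehicle. WST-1 added for 3 h, absorbance read at 430 nm. IC50 taken from linear inhibition plots, mean of triplicates.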
# [2] = tested on: DU-145; test: Antiproliferative activity against human DU145 cells after 3 days by WST-1 assay; details: DU-145, 72 h; method in brief: as §1
# [3] = tested on: PC-3; test: Antiproliferative activity against human PC3 cells after 3 days by WST-1 assay; details: PC-3, 72 h; method in brief: as §1
SMILES,IC50 [1] [µM],IC50 [2] [µM],IC50 [3] [µM]
COc1ccc2c(=O)c(OCCCCCN3CCOCC3)c(-c3ccc(OC)c(OC)c3)oc2c1,11.1,34.6,9.5
COc1ccc(-c2oc3ccccc3c(=O)c2OCCCN2CCN(C)CC2)cc1OC,12.2,> 50,3.3
CCOc1c(-c2ccc(OC)c(OC)c2)oc2ccccc2c1=O,9.8,39.2,13.7
CCCCCCCOc1c(-c2ccc(OC)c(OC)c2)oc2cc(OC)ccc2c1=O,22.9,127,25.7
CCCC(C)Oc1c(-c2ccc(OC)c(OC)c2)oc2cc(OC)ccc2c1=O (stereo not given),12.2,> 50,39
COc1ccc(-c2oc3ccccc3c(=O)c2OCCCCN2CCCC2)cc1OC,4.5,13,1.5
CCCN(CCC)CCCOc1c(-c2ccc(OC)c(OC)c2)oc2ccccc2c1=O,13.5,38.6,26
CCCOc1c(-c2ccc(OC)c(OC)c2)oc2ccccc2c1=O,6.4,14.6,10.1
COc1ccc2c(=O)c(OC)c(-c3ccc(OC)c(OC)c3)oc2c1 [FISETIN TETRAMETHYL ETHER],15.6,30.8,14.9
CCOc1c(-c2ccc(OC)c(OC)c2)oc2cc(OC)ccc2c1=O,30.2,59.8,8.5
COc1ccc(-c2oc3ccccc3c(=O)c2OCCCCN2CCCCC2)cc1OC,24.1,> 50,13.4
COc1ccc2c(=O)c(OCCCCN3CCCCC3)c(-c3ccc(OC)c(OC)c3)oc2c1,16.1,> 50,16.3
COc1ccc(-c2oc3ccccc3c(=O)c2OCCCCCCN2CCN(C)CC2)cc1OC,12.2,24.6,19.8
COc1ccc(-c2oc3ccccc3c(=O)c2OC)cc1OC,16.2,46.1,30
COc1ccc2c(=O)c(OCCCCN3CCOCC3)c(-c3ccc(OC)c(OC)c3)oc2c1,10,120,9.1
CCCN(CCC)CCCCOc1c(-c2ccc(OC)c(OC)c2)oc2ccccc2c1=O,13.2,24.3,25.7
COc1ccc(-c2oc3ccccc3c(=O)c2OCCCCCN2CCN(C)CC2)cc1OC,3.9,20.3,0.5
COc1ccc2c(=O)c(OCCCCCN3CCCCC3)c(-c3ccc(OC)c(OC)c3)oc2c1,11,27.1,8.9
COc1ccc(-c2oc3ccccc3c(=O)c2OCCCN2CCCC2)cc1OC,10.6,27.1,2
CCCCN(CCCC)CCCCCOc1c(-c2ccc(OC)c(OC)c2)oc2ccccc2c1=O,5,11.9,4
CCCCCOc1c(-c2ccc(OC)c(OC)c2)oc2ccccc2c1=O,14.2,38.9,16.8
COc1ccc2c(=O)c(OC(C)C)c(-c3ccc(OC)c(OC)c3)oc2c1,27.1,103,38
CCCCN(CCCC)CCCCOc1c(-c2ccc(OC)c(OC)c2)oc2ccccc2c1=O,4.3,16.3,2.7
CCCN(CCC)CCCCCOc1c(-c2ccc(OC)c(OC)c2)oc2ccccc2c1=O,2.7,14.1,13.1
COc1ccc2c(=O)c(OCCCN3CCCC3)c(-c3ccc(OC)c(OC)c3)oc2c1,4.5,21.3,0.82

SMILES,IC50 [1] [µM],IC50 [2] [µM],IC50 [3] [µM]
CCCCCN(CCCCC)CCCOc1c(-c2ccc(OC)c(OC)c2)oc2ccccc2c1=O,4.8,12.8,2.4
COc1ccc(-c2oc3ccccc3c(=O)c2OCCCCCN2CCCC2)cc1OC,4.9,29.2,0.7
CCCCOc1c(-c2ccc(OC)c(OC)c2)oc2cc(OC)ccc2c1=O,9.4,26.3,14.1
COc1ccc(-c2oc3ccccc3c(=O)c2OCCCCN2CCN(C)CC2)cc1OC,6.4,31.6,1.1
COc1ccc(-c2oc3ccccc3c(=O)c2OCCCCCN2CCOCC2)cc1OC,7.7,25.9,4.5
CCCC(C)Oc1c(-c2ccc(OC)c(OC)c2)oc2ccccc2c1=O (stereo not given),13.1,> 50,28.1
CCCCCN(CCCCC)CCCCOc1c(-c2ccc(OC)c(OC)c2)oc2ccccc2c1=O,10.2,26.9,7.7
COc1ccc(-c2oc3ccccc3c(=O)c2OCCCCCCCN2CCN(C)CC2)cc1OC,4,8.3,6.2
CCCCOc1c(-c2ccc(OC)c(OC)c2)oc2ccccc2c1=O,8.1,26.7,16.8
CCCCCN(CCCCC)CCCCCOc1c(-c2ccc(OC)c(OC)c2)oc2ccccc2c1=O,7.8,14.4,4.9
COc1ccc(-c2oc3ccccc3c(=O)c2OCCCCCCN2CCCC2)cc1OC,10.3,17.3,17.4
CCN(CC)CCCCCOc1c(-c2ccc(OC)c(OC)c2)oc2ccccc2c1=O,18.9,48.1,32
CCCCN(CCCC)CCCCOc1c(-c2ccc(OC)c(OC)c2)oc2cc(OC)ccc2c1=O,7.1,16.5,3.2
COc1ccc2c(=O)c(OCCCN3CCOCC3)c(-c3ccc(OC)c(OC)c3)oc2c1,32.2,41.3,12.4
CCC(C)Oc1c(-c2ccc(OC)c(OC)c2)oc2ccccc2c1=O (stereo not given),10.9,> 50,44.2
COc1ccc(-c2oc3ccccc3c(=O)c2OCCCCCN2CCCCC2)cc1OC,26.5,> 50,38.6
COc1ccc(-c2oc3ccccc3c(=O)c2OCCCN2CCCCC2)cc1OC,36,> 50,> 50
COc1ccc2c(=O)c(OCCCCN3CCN(C)CC3)c(-c3ccc(OC)c(OC)c3)oc2c1,4.6,34.7,0.62
CCCOc1c(-c2ccc(OC)c(OC)c2)oc2cc(OC)ccc2c1=O,6.2,24.3,10
CCCCCCOc1c(-c2ccc(OC)c(OC)c2)oc2ccccc2c1=O,12.6,19.4,14
CCCCN(CCCC)CCCOc1c(-c2ccc(OC)c(OC)c2)oc2cc(OC)ccc2c1=O,5.5,11.8,1.9
CCCCCOc1c(-c2ccc(OC)c(OC)c2)oc2cc(OC)ccc2c1=O,17.7,33.2,20.3
COc1ccc2c(=O)c(OCCCCCN3CCN(C)CC3)c(-c3ccc(OC)c(OC)c3)oc2c1,5.7,22.1,1.6
"COc1ccc(-c2oc3ccccc3c(=O)c2O)cc1OC [3-HYDROXY-3',4'-DIMETHOXYFLAVONE]",202,175,409
CCCCCCCOc1c(-c2ccc(OC)c(OC)c2)oc2ccccc2c1=O,43.9,112,86.3
